These results are taken from ChEMBL document CHEMBL2176900, “Design and synthesis of a novel series of bicyclic heterocycles as potent γ-secretase modulators” (J Med Chem, 2012).

Each structure is given as a SMILES string.

The subject of one data set is Brain. Kind of data set: Drug uptake in CD1 mouse brain at 10 mg/kg, po at 24 hrs by LC-MS/MS analysis. Format: ADME, organism-based. Also on record: dose 10 mg/kg, route oral. To be noted: in vivo, BLD = below limit of detection. The gist of the method:
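Overnight-fasted male CD1 mice received one oral dose (10 or 30 mg/kg) in 20% Captisol. After sacrifice, the left brain hemisphere was stored at −18 °C. Compound level was quantified by a qualified LC-MS/MS method, alongside EDTA plasma spun at 1900g, 4 °C. n = 4 per time point.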

Data set [1] concerns Rattus norvegicus. Kind of data set: Antialzheimer activity in Sprague-Dawley rat assessed as amyloid beta 40 level in CSF at 10 mg/kg, po at 4 hrs by ELISA relative to control. Format: functional. In a few lines: (§1)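 Male Sprague-Dawley rats (180-220 g), fasted overnight, were given 10 mg/kg by gastric intubation as a 5 mg/mL suspension in 0.5% methocellulose. At 2, 4, 7 and 25 h, 50 μL CSF was taken from the cisterna magna under isoflurane, then brain was collected. Aβ37/38/40/42 were measured by MesoScale Discovery sandwich immunoassays. Results are mean % change versus T = 0 h, n = 5.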

Data set [2] has as its system Rattus norvegicus. Kind of data set: Antialzheimer activity in Sprague-Dawley rat assessed as amyloid beta 42 level in CSF at 10 mg/kg, po at 4 hrs by ELISA relative to control. Format: functional. The gist of the method: as §1
Data set [3] is described as follows: Fraction unbound in human plasma. Format: ADME, cell-free.
Data set [4] can be described thus: Plasma concentration in CD1 mouse at 10 mg/kg, po at 8 hrs by LC-MS/MS analysis. Format: ADME, organism-based. Also on record: dose 10 mg/kg, route oral. The gist of the method:
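Mice received a single 10 or 30 mg/kg oral dose. Plasma was sampled at several time points up to 48 h, with EDTA plasma obtained by centrifugation at 1900g, 10 min, 4 °C. Compound was quantified by LC-MS/MS, n = 4.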

Data set [5] has as its system Mus musculus. Kind of data set: Antialzheimer activity in CD1 mouse assessed as amyloid beta 42 level in brain at 30 mg/kg, po at 4 hrs by ELISA relative to control. Format: functional. The gist of the method:
(§2)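 Male CD1 SPF mice, fasted overnight, got a single oral dose of 10 or 30 mg/kg. At each time point the right brain hemisphere was homogenized in 0.4% DEA/50 mM NaCl with protease inhibitors and spun at 221300g for 50 min. The supernatant was neutralized with Tris-HCl pH 6.8. Aβ38 or Aβ42 was read by sandwich ELISA with a fluorogenic peroxidase substrate (ex 320/em 420 nm). Results are mean % change versus T = 0 h, n = 4.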

Data set [6] is described as follows: Fraction unbound in mouse plasma. Format: ADME, cell-free.
Data set [7] can be described thus: Drug uptake in Sprague-Dawley rat brain at 10 mg/kg, po at 4 hrs by LC-MS/MS analysis. Format: ADME, organism-based. Also on record: dose 10 mg/kg, route oral. The conditions noted are these: read-out: Drug uptake. The gist of the method:
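Overnight-fasted male Sprague–Dawley rats (180–220 g) were dosed 10 mg/kg by gastric intubation of a 5 mg/mL suspension in 0.5% methocellulose. Rats were anesthetized with isoflurane, CSF was taken from the cisterna magna, then they were decapitated. Brain compound levels were measured as in the mouse assay. n = 5.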

The test system of data set [8] is Mus musculus. Kind of data set: Antialzheimer activity in po dosed CD1 mouse assessed as amyloid beta 42 level in brain at 4,8 and 24 hrs by ELISA. Format: functional, organism-based. In a few lines:
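Overnight-fasted male CD1 SPF mice got one oral dose (10 or 30 mg/kg) formulated in 20% Captisol in water. Right brain hemisphere was homogenized in 0.4% DEA/50 mM NaCl with protease inhibitors and spun at 221300g. Supernatant was neutralized with Tris-HCl pH 6.8. Aβ42 was measured by ELISA (C-terminal JRF/cAβ42/26 capture, fluorogenic peroxidase read ex 320/em 420 nm). Values are mean % change vs T = 0 h, n = 4.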

A short description of data set [9]: Plasma concentration in CD1 mouse at 10 mg/kg, po at 4 hrs by LC-MS/MS analysis. Format: ADME, organism-based. Also on record: dose 10 mg/kg, route oral.
For data set [10], the system named is Mus musculus. Kind of data set: Inhibition of gamma-secretase in CD1 mouse assessed as total amyloid beta level in brain at 30 mg/kg, po at 4 hrs by ELISA relative to control. Format: functional. Also on record: scale not given: the % may be the effect or the level left. In a few lines:
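Fasted male CD1 SPF mice were dosed orally at 10 or 30 mg/kg in 20% Captisol. Right hemisphere was homogenized in 0.4% DEA/50 mM NaCl and the high-speed supernatant neutralized. Aβtotal ELISA used N-terminal JRF/rAβ/2 capture, biotinylated 4G8 and streptavidin-peroxidase, then a fluorogenic substrate (ex 320/em 420 nm). Standards spanned 10000–0.3 pg/mL. Values are % change vs T = 0 h, n = 4.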

Data set [11] relates to Rattus norvegicus. Kind of data set: Antialzheimer activity in Sprague-Dawley rat assessed as amyloid beta 37 level in brain at 10 mg/kg, po at 7 hrs by ELISA relative to control. Format: functional. In a few lines:
as §1

The subject of data set [12] is Canis familiaris. Briefly: Antialzheimer activity in beagle dog assessed as amyloid beta 42 level in cerebrospinal fluid at 20 mg/kg, po at 24 hrs by ELISA relative to control.
Data set [13] in a line: Plasma concentration in Sprague-Dawley rat at 10 mg/kg, po at 2 hrs by LC-MS/MS analysis. Format: ADME, organism-based. Also on record: dose 10 mg/kg, route oral. In a few lines:
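Overnight-fasted male Sprague-Dawley rats (180–220 g) were given 10 mg/kg by gastric intubation of a 5 mg/mL suspension in 0.5% methocellulose. Blood was collected after decapitation at 2, 4, 7 and 25 h under isoflurane anaesthesia. Plasma compound was measured as in the mouse assay, n = 5.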

Data set [14] concerns Rattus norvegicus. Briefly: Antialzheimer activity in Sprague-Dawley rat assessed as amyloid beta 37 level in CSF at 10 mg/kg, po at 2 hrs by ELISA relative to control. Format: functional. In a few lines:
as §1

Data set [15] relates to Rattus norvegicus. Kind of data set: Antialzheimer activity in Sprague-Dawley rat assessed as amyloid beta 38 level in CSF at 10 mg/kg, po at 25 hrs by ELISA relative to control. Format: functional. In a few lines: as §1
The target in the next data set is Cytochrome P450 2C9 (Homo sapiens, UniProt P11712). Kind of data set: Inhibition of CYP2C9 in human liver microsomes using tolbutamide as substrate. Format: ADME, Microsome.
The next data set addresses Cytochrome P450 2D6 (Homo sapiens, UniProt P10635). Briefly: Inhibition of CYP2D6 in human liver microsomes using dextrometorphan as substrate. Format: ADME, Microsome.
Data set [16] concerns Canis familiaris. Briefly: Antialzheimer activity in beagle dog assessed as amyloid beta 38 level in cerebrospinal fluid at 20 mg/kg, po at 24 hrs by ELISA relative to control.
Data set [17] has as its system Canis familiaris. Briefly: Antialzheimer activity in beagle dog assessed as amyloid beta 40 level in cerebrospinal fluid at 20 mg/kg, po at 24 hrs by ELISA relative to control.
For data set [18], the system named is Mus musculus. Kind of data set: Antialzheimer activity in CD1 mouse assessed as amyloid beta 38 level in brain at 30 mg/kg, po at 4 hrs by ELISA relative to control. Format: functional. The gist of the method:
as §2

The subject of the next data set is MDR1. Briefly: Apparent permeability from basal to apical side of pig LLCPK1 cells expressing MDR1. Format: ADME, cell-based, Sus scrofa. To be noted: LLC-PK1.
Data set [19] relates to Rattus norvegicus. Briefly: Antialzheimer activity in Sprague-Dawley rat assessed as amyloid beta 42 level in CSF at 10 mg/kg, po at 25 hrs by ELISA relative to control. Format: functional. The gist of the method: as §1
Data set [20] concerns Rattus norvegicus. Kind of data set: Antialzheimer activity in Sprague-Dawley rat assessed as amyloid beta 42 level in brain at 10 mg/kg, po at 2 hrs by ELISA relative to control. Format: functional. In a few lines:
as §1

Cytochrome P450 2D6, sequence (P10635 whole entry): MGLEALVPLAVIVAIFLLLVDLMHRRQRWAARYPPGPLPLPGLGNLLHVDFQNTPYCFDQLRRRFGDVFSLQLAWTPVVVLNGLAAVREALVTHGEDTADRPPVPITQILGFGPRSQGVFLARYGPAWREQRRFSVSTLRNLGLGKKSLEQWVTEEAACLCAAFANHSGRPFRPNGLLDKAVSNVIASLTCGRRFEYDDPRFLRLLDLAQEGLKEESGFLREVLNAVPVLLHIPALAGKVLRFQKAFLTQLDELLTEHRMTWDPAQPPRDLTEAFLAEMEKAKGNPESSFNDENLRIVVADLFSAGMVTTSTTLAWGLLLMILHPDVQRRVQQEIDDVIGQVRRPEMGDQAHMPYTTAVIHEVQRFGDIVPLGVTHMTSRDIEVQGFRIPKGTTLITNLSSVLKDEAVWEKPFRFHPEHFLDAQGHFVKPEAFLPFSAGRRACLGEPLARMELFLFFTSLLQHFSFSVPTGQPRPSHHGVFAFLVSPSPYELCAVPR
Cytochrome P450 2C9, sequence (P11712 whole entry): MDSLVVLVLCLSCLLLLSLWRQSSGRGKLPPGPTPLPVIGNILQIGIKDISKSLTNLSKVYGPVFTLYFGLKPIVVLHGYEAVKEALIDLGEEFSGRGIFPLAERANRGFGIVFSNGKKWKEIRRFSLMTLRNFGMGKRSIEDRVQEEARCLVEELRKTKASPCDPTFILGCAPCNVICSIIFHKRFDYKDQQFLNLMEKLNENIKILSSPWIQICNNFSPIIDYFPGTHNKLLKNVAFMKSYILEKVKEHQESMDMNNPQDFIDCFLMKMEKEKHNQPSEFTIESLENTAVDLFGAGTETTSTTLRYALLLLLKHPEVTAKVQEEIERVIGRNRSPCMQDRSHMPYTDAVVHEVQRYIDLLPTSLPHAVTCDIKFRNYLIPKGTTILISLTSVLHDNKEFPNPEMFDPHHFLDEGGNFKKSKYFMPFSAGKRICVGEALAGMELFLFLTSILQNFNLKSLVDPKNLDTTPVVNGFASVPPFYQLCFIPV

On to `COc1nc(Nc2cccc3c2nc(-c2ccc(F)cc2)n3C)ccc1-n1cnc(C)c1`, for which, in the data set on Brain, the Drug uptake entry is “BLD”. Further, the Activity in the data set on Rattus norvegicus [1] is 60%; in the data set with Rattus norvegicus [2], 66%; with Mus musculus [5], 35%; in the data set on Mus musculus [8], “Dose-dependent effect”; with Mus musculus [10], 98%; in the data set on Rattus norvegicus [11], 620%. Besides, the Activity is given as 89% in the data set on Canis familiaris [12]; 735% with Rattus norvegicus [14]; 110% in the data set with Rattus norvegicus [15]; 114% with Canis familiaris [16]; 113% in the data set with Canis familiaris [17]; 165% in the data set on Mus musculus [18]. For the same compound, the Activity in the data set on Rattus norvegicus [19] was 89%; in the data set on Rattus norvegicus [20], 75%. For the same compound, the fraction unbound in data set [3] was found to be 0.0013; in [6] it was 0.0004. The concentration at 8 h in data set [4] came to 2.7 µM. In addition, the concentration at 4 h in data set [7] is 2.2 µM; in data set [9] it was 5.3 µM. This compound also yielded a concentration at 2 h in data set [13] of 4.6 µM. The IC50 came to 21.9 µM at Cytochrome P450 2C9 and 3.6 µM on Cytochrome P450 2D6. In addition, the basolateral-to-apical permeability (Papp B→A) in the data set with MDR1 worked out at 4 ×10⁻⁶ cm/s.
